Active and inactive are the calls of the source. Unless noted, no cut-off for these calls is given here.
What was measured:
3T3-L1 = assay: Effect on total eIF4E protein level in mouse 3T3L1 cells at 3 uM after 2 hrs by Western blot analysis; format: ADME, cell-based; settings: 3t3-l1, 2 h
How it was run: (§1)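 Mouse 3T3-L1 pre-adipocytes (DMEM high glucose, 10% heat-inactivated FBS, 37 °C, 5% CO₂) treated 2 h with compounds at 3 μM or lower concentrations down to 0.1 μM final; DMSO vehicle 0.03-0.05% final. RIPA lysates cleared, equal protein resolved by SDS-PAGE, immunoblotted for P-eIF4E and total eIF4E, fluorescent secondary detection.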

Mus musculus [1] = species: Mus musculus; assay: Inhibition of MNK in mouse 3T3L1 cells assessed as reduction of eIF4E phosphorylation at 3 uM after 2 hrs by Western blot analysis; format: cell-based; how it was run: as §1
Mus musculus [2] = species: Mus musculus; assay: Inhibition of MNK in mouse 3T3L1 cells assessed as reduction of eIF4E phosphorylation at 0.1 uM after 2 hrs by Western blot analysis; format: cell-based; how it was run: as §1

SMILES	Activity (3T3-L1)	MNK inhibition (active/not active) (Mus musculus [1])	inhibition of eIF4E phosphorylation (active/not active) (Mus musculus [2])
Cc1c(C(=O)N2CCCCC2)sc2ncnc(Nc3ccc(F)cc3OC(C)C)c12	Non-Toxic	Active	
Cc1c(C(=O)N2CCCC2)sc2ncnc(Nc3ccc(F)cc3OC(C)C)c12	Non-Toxic	Active	
Cc1c(C(=O)NCCc2ccncc2)sc2ncnc(Nc3ccc(F)cc3OC(C)C)c12	Non-Toxic	Active	inactive
COc1cc(F)ccc1Nc1ncnc2sc(C(=O)N3CCCCC3)c(C)c12	Non-Toxic	Active	
COc1cc(F)ccc1Nc1ncnc2sc(C(=O)NCC(C)(C)CN(C)C)c(C)c12	Non-Toxic		
Cc1c(C(=O)NCCc2c[nH]cn2)sc2ncnc(Nc3ccc(F)cc3OC(C)C)c12	Non-Toxic	Active	inactive
Cc1c(C(=O)NCCCN2CCOCC2)sc2ncnc(Nc3ccc(F)cc3OC(C)C)c12	Non-Toxic	Active	inactive
Cc1c(C(=O)OCCCO)sc2ncnc(Nc3ccc(F)cc3OC(C)C)c12	Non-Toxic	Active	
COc1cc(F)ccc1Nc1ncnc2sc(C(=O)NCCCO)c(C)c12	Non-Toxic	Active	
Cc1c(C(=O)N2CCOCC2)sc2ncnc(Nc3ccc(F)cc3OC(C)C)c12	Non-Toxic	Active	
Cc1c(C(=O)NC2CCCCC2)sc2ncnc(Nc3ccc(F)cc3OC(C)C)c12	Non-Toxic	Active	
COc1cc(F)ccc1Nc1ncnc2sc(C(=O)OCCO)c(C)c12	Non-Toxic		
COc1cc(F)ccc1Nc1ncnc2sc(C(=O)N3CCCC3)c(C)c12	Non-Toxic	Active	
Cc1c(C(=O)NCCCO)sc2ncnc(Nc3ccc(F)cc3OC(C)C)c12		Active	
COc1cc(F)ccc1Nc1ncnc2sc(C(=O)NCCc3ccncc3)c(C)c12	Non-Toxic	Active	
Cc1c(C(=O)NCC(C)(C)CN(C)C)sc2ncnc(Nc3ccc(F)cc3OC(C)C)c12	Non-Toxic	Active	inactive
COc1cc(F)ccc1Nc1ncnc2sc(C(=O)N3CCN(C)CC3)c(C)c12	Non-Toxic	Active	
COc1cc(F)ccc1Nc1ncnc2sc(C(=O)NC3CCCCC3)c(C)c12	Non-Toxic	Active	
Cc1c(C(=O)OCCc2ccccc2)sc2ncnc(Nc3ccc(F)cc3OC(C)C)c12	Non-Toxic	Active	
Cc1c(C(=O)OCCO)sc2ncnc(Nc3ccc(F)cc3OC(C)C)c12		Active	
COc1cc(F)ccc1Nc1ncnc2sc(C(=O)NCCCN(C)C)c(C)c12		inactive	
Cc1c(C(=O)NCCCN(C)C)sc2ncnc(Nc3ccc(F)cc3OC(C)C)c12		Active	
COc1cc(F)ccc1Nc1ncnc2sc(C(=O)NCCc3c[nH]cn3)c(C)c12	Non-Toxic	Active	
COC(=O)c1sc2ncnc(Nc3ccc(F)cc3OC(C)C)c2c1C		inactive	
COc1cc(F)ccc1Nc1ncnc2sc(C(=O)NCCCN3CCOCC3)c(C)c12	Non-Toxic	Active	
COc1cc(F)ccc1Nc1ncnc2sc(C(=O)N3CCOCC3)c(C)c12	Non-Toxic	Active	
Cc1c(C(=O)N2CCN(C)CC2)sc2ncnc(Nc3ccc(F)cc3OC(C)C)c12	Non-Toxic	Active	
COc1cc(F)ccc1Nc1ncnc2sc(C(=O)NCCCN3CCCC3)c(C)c12	Non-Toxic	Active	
